From ChEMBL document CHEMBL1255417, “Correlation between in vitro activity of posaconazole and in vivo efficacy against Rhizopus oryzae infection in mice” (Antimicrob Agents Chemother, 2010)
≈ marks a conversion by molar mass, not a printed value. Calls of active or inactive are those of the source. The calls are words filed in the database; no cut-off is given here.

Key:
[1] = test system: Rhizopus arrhizus; experiment: Antifungal activity against drug-susceptible Rhizopus oryzae UTHSC 04-443 by broth microdilution method; type: functional
Summary of the method: (§1)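 CLSI broth microdilution for filamentous fungi (M38-A2); MIC recorded in µg/ml against clinical isolates; breakpoints applied at 24 h.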

[2] = test system: Rhizopus arrhizus; experiment: Antifungal activity against drug-susceptible Rhizopus oryzae UTHSC 06-731 by broth microdilution method; type: functional
[3] = test system: Rhizopus arrhizus; experiment: Antifungal activity against drug-susceptible Rhizopus oryzae UTHSC 04-2159 by broth microdilution method; type: functional; summary of the method: as §1
[4] = test system: Rhizopus arrhizus; experiment: Antifungal activity against drug-susceptible Rhizopus oryzae UTHSC 06-329 by broth microdilution method; type: functional
Summary of the method: (§2)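 Posaconazole MIC in ug/ml, determined by broth microdilution following the CLSI guidelines for moulds (M38-A2).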

[5] = test system: Rhizopus arrhizus; experiment: Antifungal activity against drug-susceptible Rhizopus oryzae UTHSC 05-2975 by broth microdilution method; type: functional; summary of the method: as §2
[6] = test system: Rhizopus arrhizus; experiment: Antifungal activity against drug-susceptible Rhizopus oryzae UTHSC 05-197 by broth microdilution method; type: functional; summary of the method: as §1
[7] = test system: Rhizopus arrhizus; experiment: Antifungal activity against drug-susceptible Rhizopus oryzae UTHSC 03-511 by broth microdilution method; type: functional; summary of the method: as §1
[8] = test system: Rhizopus arrhizus; experiment: Antifungal activity against drug-susceptible Rhizopus oryzae UTHSC 03-3110 by broth microdilution method; type: functional; summary of the method: as §1
[9] = test system: Rhizopus arrhizus; experiment: Antifungal activity against drug-susceptible Rhizopus oryzae UTHSC 06-1301 by broth microdilution method; type: functional; summary of the method: as §2
[10] = test system: Rhizopus arrhizus; experiment: Antifungal activity against drug-susceptible Rhizopus oryzae UTHSC 05-3580 by broth microdilution method; type: functional; summary of the method: as §2
[11] = test system: Rhizopus arrhizus; experiment: Antifungal activity against drug-susceptible Rhizopus oryzae UTHSC 04-1220 by broth microdilution method; type: functional; summary of the method: as §1
[12] = test system: Rhizopus arrhizus; experiment: Antifungal activity against drug-susceptible Rhizopus oryzae UTHSC 03-112 by broth microdilution method; type: functional
Summary of the method: (§3)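 Broth microdilution MIC in µg/ml, run per the CLSI (formerly NCCLS) guideline for filamentous fungi, M38-A2.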

[13] = test system: Rhizopus arrhizus; experiment: Antifungal activity against drug-susceptible Rhizopus oryzae UTHSC 05-3111 by broth microdilution method; type: functional; summary of the method: as §2
[14] = test system: Rhizopus arrhizus; experiment: Antifungal activity against drug-intermediate Rhizopus oryzae UTHSC 03-285 by broth microdilution method; type: functional; summary of the method: as §3
[15] = test system: Rhizopus arrhizus; experiment: Antifungal activity against drug-intermediate Rhizopus oryzae UTHSC 07-365 by broth microdilution method; type: functional; summary of the method: as §3
[16] = test system: Rhizopus arrhizus; experiment: Antifungal activity against drug-susceptible Rhizopus oryzae UTHSC 03-228 at 5 ug by disk diffusion assay; type: functional; settings: read-out: DIZ
Summary of the method: (§4)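 Neo-Sensitabs tablet diffusion on Mueller-Hinton agar, following the guidelines for molds. Tablets were 9 mm in diameter and held 5 µg of drug. The read-out was inhibition zone diameter in mm.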

[17] = test system: Rhizopus arrhizus; experiment: Antifungal activity against drug-susceptible Rhizopus oryzae UTHSC 02-2882 at 5 ug by disk diffusion assay; type: functional; settings: read-out: DIZ; summary of the method: as §4
[18] = test system: Rhizopus arrhizus; experiment: Antifungal activity against drug-susceptible Rhizopus oryzae UTHSC 04-1241 at 5 ug by disk diffusion assay; type: functional; settings: read-out: DIZ
Summary of the method: (§5)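 Neo-Sensitabs tablet diffusion on Mueller-Hinton agar, following guidelines for molds; 9 mm tablets containing 5 µg posaconazole; inhibition zone diameter measured in mm; zone breakpoints applied at 24 h.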

[19] = test system: Rhizopus arrhizus; experiment: Antifungal activity against drug-susceptible Rhizopus oryzae UTHSC 04-1613 at 5 ug by disk diffusion assay; type: functional; settings: read-out: DIZ; summary of the method: as §5
[20] = test system: Rhizopus arrhizus; experiment: Antifungal activity against drug-susceptible Rhizopus oryzae UTHSC 2868 at 5 ug by disk diffusion assay; type: functional; settings: read-out: DIZ
[21] = test system: Rhizopus arrhizus; experiment: Antifungal activity against drug-susceptible Rhizopus oryzae UTHSC 06-4152 at 5 ug by disk diffusion assay; type: functional; settings: read-out: DIZ
Summary of the method: (§6)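 Neo-Sensitabs tablet diffusion on Mueller-Hinton agar, run per the mould guidelines. Tablets are 9 mm in diameter and carry 5 ug posaconazole. The read-out is the inhibition zone diameter in mm.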

[22] = test system: Rhizopus arrhizus; experiment: Antifungal activity against drug-susceptible Rhizopus oryzae UTHSC 06-329 at 5 ug by disk diffusion assay; type: functional; settings: read-out: DIZ; summary of the method: as §6
[23] = test system: Rhizopus arrhizus; experiment: Antifungal activity against drug-susceptible Rhizopus oryzae UTHSC 05-2975 at 5 ug by disk diffusion assay; type: functional; settings: read-out: DIZ; summary of the method: as §6
[24] = test system: Rhizopus arrhizus; experiment: Antifungal activity against drug-susceptible Rhizopus oryzae UTHSC 03-1826 at 5 ug by disk diffusion assay; type: functional; settings: read-out: DIZ; summary of the method: as §4
[25] = test system: Rhizopus arrhizus; experiment: Antifungal activity against drug-susceptible Rhizopus oryzae UTHSC 03-511 at 5 ug by disk diffusion assay; type: functional; settings: read-out: DIZ; summary of the method: as §5
[26] = test system: Rhizopus arrhizus; experiment: Antifungal activity against drug-susceptible Rhizopus oryzae UTHSC 03-3110 at 5 ug by disk diffusion assay; type: functional; settings: read-out: DIZ; summary of the method: as §5
[27] = test system: Rhizopus arrhizus; experiment: Antifungal activity against drug-susceptible Rhizopus oryzae UTHSC 03-2970 at 5 ug by disk diffusion assay; type: functional; settings: read-out: DIZ; summary of the method: as §4
[28] = test system: Rhizopus arrhizus; experiment: Antifungal activity against drug-susceptible Rhizopus oryzae UTHSC 05-3580 at 5 ug by disk diffusion assay; type: functional; settings: read-out: DIZ; summary of the method: as §6
[29] = test system: Rhizopus arrhizus; experiment: Antifungal activity against drug-susceptible Rhizopus oryzae UTHSC 05-2447 at 5 ug by disk diffusion assay; type: functional; settings: read-out: DIZ; summary of the method: as §5
[30] = test system: Rhizopus arrhizus; experiment: Antifungal activity against drug-intermediate Rhizopus oryzae UTHSC 05-3032 at 5 ug by disk diffusion assay; type: functional; settings: read-out: DIZ; summary of the method: as §4
[31] = test system: Rhizopus arrhizus; experiment: Antifungal activity against drug-susceptible Rhizopus oryzae UTHSC 06-4133 after 24 to 48 hrs; type: functional
Summary of the method: (§7)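 Minimum fungicidal concentration taken from the broth microdilution plates. From each well with complete inhibition (optically clear), 20 ul is plated on potato dextrose agar. Plates are incubated at 35°C for 24 to 48 h. The MFC is the lowest drug concentration giving no growth.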

[32] = test system: Rhizopus arrhizus; experiment: Antifungal activity against drug-susceptible Rhizopus oryzae UTHSC 04-2459 after 24 to 48 hrs; type: functional
Summary of the method: (§8)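 Minimum fungicidal concentration: 20 µl from each microdilution well showing complete inhibition (optically clear) plated on potato dextrose agar, incubated 35°C for 24 to 48 h; MFC taken as lowest drug concentration giving no growth.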

[33] = test system: Rhizopus arrhizus; experiment: Antifungal activity against drug-susceptible Rhizopus oryzae UTHSC 06-731 after 24 to 48 hrs; type: functional
[34] = test system: Rhizopus arrhizus; experiment: Antifungal activity against drug-susceptible Rhizopus oryzae UTHSC 04-2159 after 24 to 48 hrs; type: functional; summary of the method: as §8
[35] = test system: Rhizopus arrhizus; experiment: Antifungal activity against drug-susceptible Rhizopus oryzae UTHSC 06-329 after 24 to 48 hrs; type: functional; summary of the method: as §7
[36] = test system: Rhizopus arrhizus; experiment: Antifungal activity against drug-susceptible Rhizopus oryzae UTHSC 05-1502 after 24 to 48 hrs; type: functional; summary of the method: as §8
[37] = test system: Rhizopus arrhizus; experiment: Antifungal activity against drug-susceptible Rhizopus oryzae UTHSC 05-1817 after 24 to 48 hrs; type: functional; summary of the method: as §8
[38] = test system: Rhizopus arrhizus; experiment: Antifungal activity against drug-susceptible Rhizopus oryzae UTHSC 06-4336 after 24 to 48 hrs; type: functional; summary of the method: as §7
[39] = test system: Rhizopus arrhizus; experiment: Antifungal activity against drug-susceptible Rhizopus oryzae UTHSC 05-3111 after 24 to 48 hrs; type: functional; summary of the method: as §7
[40] = test system: Rhizopus arrhizus; experiment: Antifungal activity against drug-susceptible Rhizopus oryzae UTHSC 05-1679 after 24 to 48 hrs; type: functional; summary of the method: as §8
[41] = test system: Rhizopus arrhizus; experiment: Antifungal activity against drug-susceptible Rhizopus oryzae UTHSC 03-51 infected in OF1 mouse assessed as increase in mouse survival at 20-30 mg/kg, po bid treated 24 hrs after fungal infection; type: functional, organism-based
Summary of the method: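 Male OF1 mice (30 g) immunosuppressed 1 day before infection with cyclophosphamide 200 mg/kg i.p. plus 5-fluorouracil 150 mg/kg i.v.; challenged i.v. via tail vein with 2 × 10^4 CFU; oral gavage twice daily for 7 days from 24 h post-challenge; ceftazidime 5 mg/day s.c. days 1–7; untreated controls; 10 mice/group; survival checked daily to day 20.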

[42] = test system: Rhizopus arrhizus; experiment: Antifungal activity against drug-intermediate Rhizopus oryzae UTHSC 03-3165 by broth microdilution method; type: functional; summary of the method: as §3

Q: Which results are given for CC[C@@H]([C@H](C)O)n1ncn(-c2ccc(N3CCN(c4ccc(OC[C@@H]5CO[C@@](Cn6cncn6)(c6ccc(F)cc6F)C5)cc4)CC3)cc2)c1=O [POSACONAZOLE]?
A: MIC [1]: 0.5 µg/mL (≈ 0.713 µM); MIC [2]: 0.5 µg/mL (≈ 0.713 µM); MIC [3]: 0.5 µg/mL (≈ 0.713 µM); MIC [4]: 0.5 µg/mL (≈ 0.713 µM); MIC [5]: 1 µg/mL (≈ 1.43 µM); MIC [6]: 0.25 µg/mL (≈ 0.357 µM); MIC [7]: 0.25 µg/mL (≈ 0.357 µM); MIC [8]: 1 µg/mL (≈ 1.43 µM); MIC [9]: 0.5 µg/mL (≈ 0.713 µM); MIC [10]: 0.5 µg/mL (≈ 0.713 µM); MIC [11]: 0.5 µg/mL (≈ 0.713 µM); MIC [12]: 0.5 µg/mL (≈ 0.713 µM); MIC [13]: 0.25 µg/mL (≈ 0.357 µM); MIC [14]: 2 µg/mL (≈ 2.85 µM); MIC [15]: 2 µg/mL (≈ 2.85 µM); zone of inhibition at 5 µg/disc [16]: 25 mm; zone of inhibition at 5 µg/disc [17]: 22 mm; zone of inhibition at 5 µg/disc [18]: 22 mm; zone of inhibition at 5 µg/disc [19]: 22 mm; zone of inhibition at 5 µg/disc [20]: 19 mm; zone of inhibition at 5 µg/disc [21]: 22 mm; zone of inhibition at 5 µg/disc [22]: 20 mm; zone of inhibition at 5 µg/disc [23]: 20 mm; zone of inhibition at 5 µg/disc [24]: 18 mm; zone of inhibition at 5 µg/disc [25]: 22 mm; zone of inhibition at 5 µg/disc [26]: 17 mm; zone of inhibition at 5 µg/disc [27]: 20 mm; zone of inhibition at 5 µg/disc [28]: 25 mm; zone of inhibition at 5 µg/disc [29]: 17 mm; zone of inhibition at 5 µg/disc [30]: 14 mm; MFC [31]: 1 µg/mL (≈ 1.43 µM); MFC [32]: 0.5 µg/mL (≈ 0.713 µM); MFC [33]: 0.5 µg/mL (≈ 0.713 µM); MFC [34]: 1 µg/mL (≈ 1.43 µM); MFC [35]: 0.5 µg/mL (≈ 0.713 µM); MFC [36]: 1 µg/mL (≈ 1.43 µM); MFC [37]: 2 µg/mL (≈ 2.85 µM); MFC [38]: 1 µg/mL (≈ 1.43 µM); MFC [39]: 2 µg/mL (≈ 2.85 µM); MFC [40]: 0.5 µg/mL (≈ 0.713 µM); Activity [41]: Active; MIC [42]: 2 µg/mL (≈ 2.85 µM)
